Measurements reported in ChEMBL document CHEMBL1123471, “Dopamine receptor agonists: 3-allyl-6-chloro-2,3,4,5-tetrahydro- 1-(4-hydroxyphenyl)-1H-3-benzazepine-7,8-diol and a series of related 3-benzazepines” (J Med Chem, 1986).
Structures can show the parent of a compound that is named as a salt.

Key:
Assay type in all cases: functional, organism-based; call rule not given here
Oryctolagus cuniculus [1] = species: Oryctolagus cuniculus; assay: Inhibition of the constrictor response to electrical stimulation in rabbit ear artery.
How it was run: (§1)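 Isolated perfused rabbit ear artery in Krebs-Henseleit (95% O2/5% CO2, 35 °C, pH 7.4), stabilized ≥1 h. Sympathetic nerves field-stimulated every 4 min (0.7-ms pulses, 75 V, 10-15 Hz trains of 300-500 ms). Compound superfused at increasing concentrations, 4 min each. Read-out is the rise in perfusion pressure; IC50 from least-squares curves.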

Rattus norvegicus = species: Rattus norvegicus; assay: Concentration necessary to cause 50% increase in cAMP formation(by adenylate cyclase) relative to the maximum increase caused by the compound
How it was run: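 Rat caudate homogenate (male Charles River rats, 225-300 g), made at 0 °C in 50 mM Tris-maleate pH 7.4 with 2 mM EGTA; incubated with test compound at increasing concentrations, 2 mM MgSO4, 5 mM aminophylline, and [14C]ATP (final 0.65 mM) for 3 min at 30 °C. [14C]cAMP isolated on alumina/Dowex columns and counted; quadruplicates; least-squares dose-response curves.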

Oryctolagus cuniculus [2] = species: Oryctolagus cuniculus; assay: Concentration necessary to inhibit 50% of the constrictor response to electrical stimulation in rabbit ear artery; I=Inactive; how it was run: as §1

SMILES	EC50 (Oryctolagus cuniculus [1]) [nM]	EC50 (Rattus norvegicus) [nM]	EC50 (Oryctolagus cuniculus [2])
CCCN(CCC)CCc1ccc(O)c(O)c1	60	–	–
OCCN1CCc2c(cc(O)c(O)c2Cl)C(c2ccc(O)cc2)C1 (stereo not given)	500	1000	–
NCCc1ccc(O)c(O)c1 [DOPAMINE]	38	–	–
OCC(O)CN1CCc2c(cc(O)c(O)c2Cl)C(c2ccc(O)cc2)C1 (stereo not given)	> 10000	–	–
Oc1ccc(C2CNCCc3c2cc(O)c(O)c3Cl)cc1 (stereo not given) [FENOLDOPAM MESYLATE]	1000	57	–
CCCN(CCC)CCc1ccc(O)c2c1CC(=O)N2 [SKF-89124A]	2	–	–
C=CCN1CCc2c(cc(O)c(O)c2Cl)C(c2cccc(O)c2)C1 (stereo not given)	760	125	–
CCCN1CCc2c(cc(O)c(O)c2Cl)C(c2ccc(O)cc2)C1 (stereo not given)	1000	550	–
CN1CCc2c(cc(O)c(O)c2Cl)C(c2ccc(O)cc2)C1 (stereo not given)	90	~10000	–
CCCCN(CCC)CCc1ccc(O)c(O)c1	48	–	–
CN1CCc2cccc3c2[C@H]1Cc1ccc(O)c(O)c1-3 [APOMORPHINE]	44	–	–
Oc1ccc(C2CN(CC3CC3)CCc3c2cc(O)c(O)c3Cl)cc1 (stereo not given)	1700	1100	–
Oc1cc2c(cc1O)CCNCC2	12	–	–
C=CCN1CCc2c(cc(O)c(O)c2Cl)C(c2ccc(O)cc2)C1 (stereo not given)	122	15	–
C#CCN1CCc2c(cc(O)c(O)c2Cl)C(c2ccc(O)cc2)C1 (stereo not given)	2700	640	–
NC1CCc2cc(O)c(O)cc2C1 (stereo not given)	17	–	–
C=CCN1CCc2c(cc(O)c(O)c2Cl)[C@@H](c2ccc(O)cc2)C1	84	9	–
Oc1ccc(C2CN(C/C=C/c3ccccc3)CCc3c2cc(O)c(O)c3Cl)cc1 (stereo not given)	–	–	Not Active
C/C=C/CN1CCc2c(cc(O)c(O)c2Cl)C(c2ccc(O)cc2)C1 (stereo not given)	10000	–	–
C=CCN1CCc2c(cc(O)c(O)c2Cl)[C@H](c2ccc(O)cc2)C1	3000	> 10000	–
